Measurements taken from the EternaBench riboswitch data.

System: MS2 coat protein
Test: apparent Kd, MS2 coat protein; higher = weaker binding; RNA-MaP array; FMN 200 µM where present
Procedure, shortened: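 Each design was made on Illumina sequencing-chip clusters by stalled E. coli RNA polymerase and titrated with SNAP-549-labelled MS2 coat protein from 0.7 or 1.5 nM, doubling to 3 µM, in the absence and then the presence of constant ligand. The buffer was 100 mM Tris-HCl pH 7.5, 80 mM KCl, 4 mM MgCl2, BSA, DTT, yeast tRNA and Tween-20. The apparent Kd is the median of filtered per-cluster fits of binding curves, with green signal normalised to red-channel RNA signal and control-cluster median Fmax.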

[1] = designed as: ON switch for flavin mononucleotide, no ligand
[2] = ligand present: flavin mononucleotide, designed as: ON switch for flavin mononucleotide
[3] = designed as: OFF switch for flavin mononucleotide, no ligand
[4] = ligand present: flavin mononucleotide, designed as: OFF switch for flavin mononucleotide

Sequence | apparent Kd [1] [nM] | apparent Kd [2] [nM] | apparent Kd [3] [nM] | apparent Kd [4] [nM]
GGCGGAGACGUUAACAUGAGGAUCACCCAUGUCGAAGGAGAUGAGGAUAUCGCACACGAUGUGUGUGAGAAGGCAUGGUCUGCC | 67.4 | 15.4 |  | 
GGCUAGUCAGGAUAUACGAACAUGUCAAAAGACGUGAAGGGACAUGAGGAUCACCCAUGUAGAAGGGACUAGCU |  |  | 24.8 | 165
GGCUGGUGACAGCAUCCAUCAAAACAUGAGGAUCACCCAUGUAGAAGGCUGUACGGUUACCGUACAGAGGAUAUACAAUGAUGG |  |  | 6.96 | 9.46
GGCUGGUGAGCAGGAUAUGGUCGUGCCUUUGUUCGUGGUCCCACAUGAGGAUCACCCAUGUUCGACCAGAAGGGCUGACUUGAG |  |  | 31 | 18.9
GGGAGACAUGAGGAUCACCCAUGUGAAAACGUGCGAGGAUAUCAAUGGAAACCAUACUGUUGAGAAGGCGUUUGUC | 100 | 55 |  | 
GGGAUAAGGCAGAAGGACAUGAGGAUCACCCAUGUAGGAUAUGCCUACAUCCGCAUCUUAGGUCUCGCUCUGUCGCGACCCUCU | 8.99 | 5.29 |  | 
GGGCCACAUGAGGAUCACCCAUGUAAACCCGUGCUCAGGGCACAGGAUAUGGGCCUGGAUUAGGCCCAGAAGGGUGGUCUGGCC | 29.4 | 10.6 |  | 
GGGCCCGGAGGAUAUACAUGAGGAUCACCCAUGUACUCGGGCUCUAUUGGGCUCGGGUGUAGAAGGCCGGGCCC |  |  | 13.7 | 14.1
GGGCGACAUGAGGAUCACCCAUGUAACCUAAACGAAGGAUAUGGGCCUGAACGUCCAGGACCAGAAGGUCGGAAAU | 23.6 | 17.9 |  | 
GGGCGCCACGUAGGAUAUCUUCCGUAUGGGUCCCAUCAUAGCACAUGAGGAUCACCCAUGUGGGUAGAGAAGGACGGUUUGCCG |  |  | 221 | 59.5
GGGCUCGGAGGAUAUACAAUGGGCUCGGGAAAUCGGGUCUUACAUGAGGAUCACCCAUGUAGAAGGUCGGGUCU |  |  | 22.2 | 47.1
GGGCUGUCAGGAUAUAGUUCGAGUUCGGAAAUGAGCUUGAGCUAGAAGGGACAUGAGGAUCACCCAUGUGGCCC |  |  | 31.1 | 34.2
GGGCUGUCAGGAUAUGGGCUCGGGCUCGAAAGGGCUCGGGCUCAGAAGGGACAUGAGGAUCACCCAUGUGGCUC |  |  | 43.8 | 58
GGGCUGUCAGGAUAUGGGUUUGGGCCCGAAAGGGCCCGGGCCCAGAAGGGACAUGAGGAUCACCCAUGUGGCCC |  |  | 32.1 | 33.8
GGGUAACAUGAGGAUCACCCAUGUGAGGAUAUCCUAGGGAUGGAAGCCCGGCCAACCAGGAGAAGGUACUAAAG |  |  | 83.2 | 89.7
GGGUACAUCGGAGGAUAUCAUGCAAAUACAUGAGGAUCACCCAUGUCGAUGGAGACAUCGGAGAUUGAGAAGGCCGAUGUACCG | 21.9 | 5.5 |  | 
GGGUACAUCGGAGGAUAUCAUGUAAAUACAUGAGGAUCACCCAUGUCGAUGAAGACAUCGGAGAUUGAGAAGGCCGAUGUACCG | 1070 | 76.3 |  | 
GGGUACAUCGGAGGAUAUCAUGUAAAUACAUGAGGAUCACCCAUGUCGAUGGACACAUCGGAGAUUGAGAAGGCCGAUGUACCG | 14.5 | 5.27 |  | 
GGGUACAUCGGAGGAUAUCAUGUAAAUACAUGAGGAUCACCCAUGUCGAUGGCGACAUCGGAGAUUGAGAAGGCCGAUGUACCG | 448 | 12.3 |  | 
GGGUGACUAGGAUAUACAUGAGGAUCACCCAUGUGUACUGGACCUGGGUAGUCUUGGAGUAGAAGGAGUAGCUG |  |  | 85.3 | 127
GGGUGGCGUACAGGAUAUGUGGUACAUGAGGAUCACCCAUGUGCAUAUGAUGUUCGUGUGUCAUCAUAGAAGGGUACGUCGCUA | 91.2 | 59.2 |  | 
GGUAAAGGCAGCCUCUACCCUGCACAUGAGGAUCACCCAUGUAAGGAUAUCGCCGCGGUAAUGGUCGAGAAGGUAUAUCGGGUU |  |  | 15.9 | 46.5
GGUACCAACACAGGAUAUGCUAUCCUUUGGGUAGCAGAAGGGUGAAACAUGAGGAUCACCCAUGUGGUGCCAGGGCGUGAGCCC | 1460 | 96.2 |  | 
GGUACCAUCACAGGAUAUGCUUUUCUUUGGGAAGCAGAAGGGUGUAACAUGAGGAUCACCCAUGUGGUGCCAGGGCGUGAGCCC | 182 | 14.7 |  | 
GGUACUAUCACAGGAUAUGCUUUCCUUUGGGAAGCAGAAGGGUGUAACAUGAGGAUCACCCAUGUGGUGCCAGGGCGUGGGCCC | 154 | 17 |  | 
GGUACUCAAAGAGUACCAAAACGAACAUGAGGAUCACCCAUGUAGGAUAUGCUACUCAAAGAGUAGCAGAAGGACAUGUGCCUA |  |  |  | 122
GGUACUCAAAGAGUACCAAUACGAACAUGAGGAUCACCCAUGUAGGAUAUGCUACUCAAAGAGUAGCAGAAGGACAUGUGCUUA |  |  | 25.9 | 135
GGUACUCAAAGAGUACCAAUACGAACAUGAGGAUCACCCAUGUAGGAUAUGCUACUCAAAGAGUAGCAGAAGGACGUGUGCCUU |  |  | 21.4 | 42.4

Sequence | apparent Kd [1] [nM] | apparent Kd [2] [nM] | apparent Kd [3] [nM] | apparent Kd [4] [nM]
GGUACUCAAAGAGUACCAAUACGAACAUGAGGAUCACCCAUGUAGGAUAUGCUACUCAAAGAGUAGCAGAAGGAUAUGAUGUAU |  |  | 39.7 | 44.9
GGUACUCAAAGAGUACCAAUACGAACAUGAGGAUCACCCAUGUAGGAUAUGCUAUGCAAAGCAUAGCAGAAGGACAUGUGCCUU |  |  | 41.7 | 276
GGUACUCAAAGAGUACCAAUACGUACAUGAGGAUCACCCAUGUAGGAUAUGCUACUCAAAGAGUAGCAGAAGGACAUGUGCCUA |  |  | 12.7 | 31
GGUACUCAAAGAGUACUUGGUCGAACAUGAGGAUCACCCAUGUAGGAUAUGCAAAGCUAGAAGUAGCAGAAGGACAUGUGCAGC |  |  | 14.4 | 22.1
GGUAGCAACACAGGAUAUGCUAUCCUUUGGGUAGCAGAAGGGUGAAACAUGAGGAUCACCCAUGUGCUGCCAGGGCGUGAGCCC | 1800 | 136 |  | 
GGUCCAUCAUGAGGAUAUGGCACCUUAUUGGUGCCAGAAGGCAUGUCUAUAGACAUGAGGAUCACCCAUGUAAUAAAAUGGACC | 571 | 61.5 |  | 
GGUCGGAGCAGAGGAUAUACAUGAGGAUCACCCAUGUAAUAAAGUGAAGCCUGGAAACAGGCAAUGUAGAAGGCUGCUCCGACA |  |  | 10.8 | 70.6
GGUCGUCCCAUUAACAUGAGGAUCACCCAUGUCAAAAGACAUGAGGAUAUGGUACCUAAUUGGUACCAGAAGGCAUGGACGACC | 1210 | 115 |  | 
GGUGAGUGAGGAUAUCCAGGUCCUGACAUGAGGAUCACCCAUGUAUACGUCACGUGCGGAGGAGAAGGCACAAUAA |  |  | 91.1 | 297
GGUGCAAUGUAGAAGGCAGAUCUGAUUCAGAUCUGAGGAUAUACAUGAGGAUCACCCAUGUUAUGCACCAGCACGAGAGUGCAA |  |  | 6.57 | 12.6
GGUGCACGCACAGGAUAUCCGGCGGAGCUCGUCGGAGAAGGGUGACAUGAGGAUCACCCAUGUACGUGCAACUUAGUUUAAGAG | 20 | 19 |  | 
GGUGCACGCACAGGAUAUCCGGCGGAGCUCGUCGGAGAAGGGUGACAUGAGGAUCACCCAUGUACGUGCAAUCCAGUUUGAGAG | 23.8 | 28.3 |  | 
GGUGCGCCAAGCCUUAAGACCGAACAUGAGGAUCACCCAUGUGAGGAUAUGACAGACGAAAGAAGUCAGAAGGCAUAAGGGUGG |  |  | 7.12 | 10.1
GGUGCGUUUGUGAGGAUAUGCUGGUCCUUGGAUCAGCAGAAGGCACAUGAGGAUCACCCAUGUGGUGUCCGUCC |  |  | 222 | 117
GGUGCGUUUGUGAGGAUAUGCUGGUCCUUGGUUCGGCAGAAGGCACAUGAGGAUCACCCAUGUGGUGUCGUGCC |  |  | 35.1 | 77.5
GGUGUGCAGCAGGAUAUCCAUCCGCGGUAUGGUGGAGAAGGGCUGACAUGAGGAUCACCCAUGUGCGUCCUAGG |  |  | 40.3 | 133
GGUUGACAAAGUCAACCUUAACGAACAUGAGGAUCACCCAUGUAGGAUAUGCUACUCAAAGAGUAGCAGAAGGACAUGUGCCUU |  |  | 33 | 278
GGUUGGCGAGGAUAUACAUGAGGAUCACCCAUGUGGUCCUGAGAUAGAAUAGACCUUUGUAGAAGGCGCGGGUC |  |  | 172 | 136
GGUUGGCGAGGAUAUACAUGAGGAUCACCCAUGUGGUCCUGUGGCUGAUCUUGCCUUUGUAGAAGGCGCGGAUC |  |  | 49.7 | 53.6
GGUUGGCGAGGAUAUACAUGAGGAUCACCCAUGUGGUCCUGUGGCUGGUAAAACCUUUGUAGAAGGCGCGGGUC |  |  | 215 | 240
GGUUGUCAAAGACAACCUUAACGAACAUGAGGAUCACCCAUGUAGGAUAUGCUACUCAAAGAGUAGCAGAAGGACAUGUGUCUU |  |  | 30.8 | 156
GGUUGUCAUAGUCAUCCUUUCCGUACAUGAGGAUCACCCAUGUAGGAUAUGCUACUCACAGUGUAGCAGAAGGGCGUGUGUCUU |  |  | 16.6 | 17.6
GUAAAGUGAGGAUAUGGUAAAGUAAGUAUGUAGUAAGUAAUCCAGAAGGCACAUGAGGAUCACCCAUGUAAAUG |  |  | 30 | 32.3
GUAAAUCAUGUAGGAUAUGCAUGGCGAAGCUACGCAGAAGGACAUGAGGAUCACCCAUGUCUGUCCGUCUGCGUACAGACGGAC |  |  | 25.6 | 170
GUAACAUGAGGAUCACCCAUGUAUAGAACACUCAAUAGAUCUGAGGAUAUAGUAGAAUUUACAUACUAGAAGGCAGUGGGUACA | 55.2 | 29.6 |  | 
GUAACAUGAGGAUCACCCAUGUAUAGAACACUCAAUAGAUCUGAGGAUAUAGUGGAAUUUACACACUAGAAGGCAGUGGGUACA | 53.9 | 31.9 |  | 
GUAACAUGAGGAUCACCCAUGUCGUGCUAGAUGAGUUCUGGUGAGGAUAUACAUGGUAAAUAACUGUAGAAGGCGCUGGGUACA | 132 | 105 |  | 
